The source of these data is ChEMBL document CHEMBL1153156, “Pyrrole derivatives as potent inhibitors of lymphocyte-specific kinase: Structure, synthesis, and SAR” (Bioorg Med Chem Lett, 2010).

Experiment [1] addresses Tyrosine-protein kinase Lck (Homo sapiens) (UniProt P06239). The experiment is described as follows: Inhibition of human recombinant Lck expressed in insect cells by Packard topcount method. In a few lines:
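Lck (5 ng/well) incubated with compound in 50 mM Hepes, 50 mM KCl, 25 mM MgCl₂, 5 mM MnCl₂, Na₃VO₄, 0.01% CHAPS, 1 mM DTT. Poly(Glu-Tyr) 4:1 substrate, ATP and ³³P-ATP added; 25 °C, 60 min. Stopped with 100 mM phosphoric acid, filtered onto membrane, scintillation counted. IC₅₀ from eight-point half-log curves; mean of at least two independent experiments.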

Experiment [2] is described as follows: Immunosuppressive activity in C57BL6/J mouse T cells cocultured with mitomycin C-treated BALB/c spleen cells assessed as inhibition of [3H]thymidine incorporation after 72 hrs by mixed lymphocyte reaction assay. The format is functional. Put shortly:
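Nylon-wool-purified splenic and lymph node T cells from C57BL/6 mice (3 × 10⁵/well) cocultured with mitomycin-C-treated BALB/c spleen cells (2 × 10⁵/well), 37 °C, 5% CO₂, 72 h. Compounds added at culture start. ³H-thymidine pulse for last 4 h, incorporation counted. IC₅₀ from nine-point half-log concentration–response curves; mean of at least two independent experiments.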
In general terms: Dividing cells build labelled thymidine or BrdU into new DNA.

Experiment [3] can be described thus: Inhibition of PKA.
The target in experiment [4] is Tyrosine-protein kinase CSK (Homo sapiens, UniProt P41240). As to the kind of experiment: Inhibition of Csk.
Sequence of Tyrosine-protein kinase CSK (P41240 whole entry): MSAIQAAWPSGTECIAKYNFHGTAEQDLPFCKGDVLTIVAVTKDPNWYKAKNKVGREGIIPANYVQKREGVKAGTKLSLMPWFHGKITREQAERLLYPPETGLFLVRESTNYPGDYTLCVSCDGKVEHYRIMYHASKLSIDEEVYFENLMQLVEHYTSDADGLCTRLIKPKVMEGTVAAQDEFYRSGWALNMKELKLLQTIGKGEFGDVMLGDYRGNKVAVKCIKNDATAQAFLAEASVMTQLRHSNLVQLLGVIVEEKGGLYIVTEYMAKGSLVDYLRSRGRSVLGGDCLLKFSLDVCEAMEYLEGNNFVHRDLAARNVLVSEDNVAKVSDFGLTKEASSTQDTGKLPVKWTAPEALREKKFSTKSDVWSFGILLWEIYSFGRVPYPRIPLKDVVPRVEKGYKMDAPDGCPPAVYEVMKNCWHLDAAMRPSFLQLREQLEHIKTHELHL
Experiment [5] is described as follows: Selectivity ratio of IC50 for Src to IC50 for human recombinant Lck.
Experiment [6] deals with Cyclin-dependent kinase 1 (Homo sapiens, UniProt P06493). As to the kind of experiment: Inhibition of CDK1.
Sequence of Cyclin-dependent kinase 1 (P06493 whole entry): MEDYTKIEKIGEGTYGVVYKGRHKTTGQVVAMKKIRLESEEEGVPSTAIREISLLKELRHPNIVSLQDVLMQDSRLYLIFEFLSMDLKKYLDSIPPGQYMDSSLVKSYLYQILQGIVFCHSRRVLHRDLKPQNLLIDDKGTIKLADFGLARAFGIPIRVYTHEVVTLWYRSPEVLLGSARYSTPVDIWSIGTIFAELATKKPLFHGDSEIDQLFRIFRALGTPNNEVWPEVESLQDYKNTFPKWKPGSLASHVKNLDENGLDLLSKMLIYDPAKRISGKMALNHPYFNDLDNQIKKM
Experiment [7] can be described thus: Inhibition of PKC.
The target in experiment [8] is T1, Tyrosine-protein kinase ZAP-70 (Homo sapiens, UniProt P43403).
T1 sequence (P43403 whole entry): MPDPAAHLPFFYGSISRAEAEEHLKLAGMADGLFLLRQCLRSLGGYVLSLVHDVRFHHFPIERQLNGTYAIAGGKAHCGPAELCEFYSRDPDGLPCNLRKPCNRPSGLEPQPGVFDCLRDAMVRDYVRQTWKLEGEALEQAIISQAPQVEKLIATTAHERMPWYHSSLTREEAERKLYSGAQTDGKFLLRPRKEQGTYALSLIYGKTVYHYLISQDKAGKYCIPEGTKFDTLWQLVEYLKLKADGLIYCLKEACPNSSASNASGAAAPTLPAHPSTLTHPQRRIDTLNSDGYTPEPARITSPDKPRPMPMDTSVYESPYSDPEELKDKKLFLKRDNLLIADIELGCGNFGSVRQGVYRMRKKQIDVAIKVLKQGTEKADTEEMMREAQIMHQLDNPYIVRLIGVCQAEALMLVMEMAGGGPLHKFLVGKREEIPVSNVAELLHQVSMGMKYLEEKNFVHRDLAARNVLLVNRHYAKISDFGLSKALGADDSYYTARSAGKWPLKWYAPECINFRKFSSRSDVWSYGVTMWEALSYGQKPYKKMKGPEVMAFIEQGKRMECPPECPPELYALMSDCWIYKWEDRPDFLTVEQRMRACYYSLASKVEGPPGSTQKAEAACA
The experiment is described as follows: Inhibition of ZAP70.

Experiment [9] can be described thus: Selectivity ratio of IC50 for Csk to IC50 for human recombinant Lck.
In experiment [10] the target is Proto-oncogene tyrosine-protein kinase Src (Homo sapiens, UniProt P12931). As to the kind of experiment: Inhibition of Src.
Sequence of Proto-oncogene tyrosine-protein kinase Src (P12931 2-536 limits assumed): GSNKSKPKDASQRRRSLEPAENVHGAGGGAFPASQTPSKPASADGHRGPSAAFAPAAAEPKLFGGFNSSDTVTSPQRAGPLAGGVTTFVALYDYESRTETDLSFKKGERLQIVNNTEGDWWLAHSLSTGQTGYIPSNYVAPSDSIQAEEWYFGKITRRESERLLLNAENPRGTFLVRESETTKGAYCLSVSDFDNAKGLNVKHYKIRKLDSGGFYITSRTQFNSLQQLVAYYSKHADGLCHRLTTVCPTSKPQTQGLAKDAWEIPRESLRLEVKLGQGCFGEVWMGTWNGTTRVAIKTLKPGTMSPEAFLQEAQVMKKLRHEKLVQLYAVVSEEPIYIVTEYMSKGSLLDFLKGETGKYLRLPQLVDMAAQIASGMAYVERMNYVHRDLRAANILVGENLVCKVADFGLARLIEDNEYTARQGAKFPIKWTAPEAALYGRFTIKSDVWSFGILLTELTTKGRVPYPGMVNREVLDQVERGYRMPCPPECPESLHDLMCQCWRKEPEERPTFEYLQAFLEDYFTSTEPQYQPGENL
Experiment [11] addresses Tyrosine-protein kinase ABL1 (Homo sapiens, UniProt P00519). The experiment is described as follows: Inhibition of Abl.
The nature of experiment [12]: Inhibition of CAMK2.
Experiment [13] concerns the target RAC-alpha serine/threonine-protein kinase (Homo sapiens, UniProt P31749). As to the kind of experiment: Inhibition of PKB.
Experiment [14] has as its target Dual specificity mitogen-activated protein kinase kinase 1 (Homo sapiens, UniProt Q02750). The experiment is described as follows: Inhibition of MEK1.

The term IC50 denotes the concentration at which inhibition is half-maximal. By pIC50 is commonly meant −log10 of the IC50, conventionally taken in molar units. A lower pIC50 goes with a high IC50.

pIC50: −log10 of the molar value. Where only a bound is given, the exact number is not on record here.

Sequence of Tyrosine-protein kinase Lck (Homo sapiens) (P06239 2-509 limits assumed): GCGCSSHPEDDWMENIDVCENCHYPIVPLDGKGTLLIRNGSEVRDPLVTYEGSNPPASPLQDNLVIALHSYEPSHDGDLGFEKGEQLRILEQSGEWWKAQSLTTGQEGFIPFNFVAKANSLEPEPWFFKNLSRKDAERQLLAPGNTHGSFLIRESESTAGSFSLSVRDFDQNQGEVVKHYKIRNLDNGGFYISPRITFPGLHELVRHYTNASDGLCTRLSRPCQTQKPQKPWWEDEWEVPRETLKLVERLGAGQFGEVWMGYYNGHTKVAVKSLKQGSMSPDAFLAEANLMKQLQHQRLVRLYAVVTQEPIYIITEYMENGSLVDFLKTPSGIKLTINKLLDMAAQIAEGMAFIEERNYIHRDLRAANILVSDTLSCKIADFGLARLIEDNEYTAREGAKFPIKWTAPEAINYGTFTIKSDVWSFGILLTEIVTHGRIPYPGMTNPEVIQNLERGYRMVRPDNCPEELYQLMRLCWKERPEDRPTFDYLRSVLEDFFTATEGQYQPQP
Sequence of Tyrosine-protein kinase ABL1 (P00519 whole entry): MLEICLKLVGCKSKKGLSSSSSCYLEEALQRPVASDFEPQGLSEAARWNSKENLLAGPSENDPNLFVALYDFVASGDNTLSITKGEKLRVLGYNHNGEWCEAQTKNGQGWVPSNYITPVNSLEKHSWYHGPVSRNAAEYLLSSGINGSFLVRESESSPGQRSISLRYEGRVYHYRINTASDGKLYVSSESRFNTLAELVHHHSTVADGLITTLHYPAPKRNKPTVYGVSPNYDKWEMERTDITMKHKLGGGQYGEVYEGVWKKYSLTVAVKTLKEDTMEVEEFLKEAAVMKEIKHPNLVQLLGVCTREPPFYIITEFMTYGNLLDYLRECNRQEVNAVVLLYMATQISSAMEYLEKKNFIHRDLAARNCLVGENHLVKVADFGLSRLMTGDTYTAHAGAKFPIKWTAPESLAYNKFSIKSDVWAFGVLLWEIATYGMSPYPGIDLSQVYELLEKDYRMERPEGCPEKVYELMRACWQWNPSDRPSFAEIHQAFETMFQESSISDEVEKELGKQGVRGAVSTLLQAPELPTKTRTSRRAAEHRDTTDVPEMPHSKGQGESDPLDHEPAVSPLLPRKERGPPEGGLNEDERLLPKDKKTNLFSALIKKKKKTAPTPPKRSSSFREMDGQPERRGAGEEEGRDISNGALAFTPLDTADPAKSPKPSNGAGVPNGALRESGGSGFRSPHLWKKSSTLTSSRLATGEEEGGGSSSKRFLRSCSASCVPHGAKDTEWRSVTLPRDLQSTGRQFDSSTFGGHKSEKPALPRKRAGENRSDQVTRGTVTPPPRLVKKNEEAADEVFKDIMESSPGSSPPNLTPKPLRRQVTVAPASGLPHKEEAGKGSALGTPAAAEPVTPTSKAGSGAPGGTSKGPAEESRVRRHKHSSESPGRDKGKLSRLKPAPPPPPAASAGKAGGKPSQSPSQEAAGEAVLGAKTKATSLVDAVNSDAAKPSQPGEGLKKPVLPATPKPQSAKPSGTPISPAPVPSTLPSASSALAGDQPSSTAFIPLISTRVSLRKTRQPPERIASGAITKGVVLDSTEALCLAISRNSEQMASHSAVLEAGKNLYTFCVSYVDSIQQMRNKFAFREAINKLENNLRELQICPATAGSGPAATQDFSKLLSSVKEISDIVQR
Sequence of Dual specificity mitogen-activated protein kinase kinase 1 (Q02750 whole entry): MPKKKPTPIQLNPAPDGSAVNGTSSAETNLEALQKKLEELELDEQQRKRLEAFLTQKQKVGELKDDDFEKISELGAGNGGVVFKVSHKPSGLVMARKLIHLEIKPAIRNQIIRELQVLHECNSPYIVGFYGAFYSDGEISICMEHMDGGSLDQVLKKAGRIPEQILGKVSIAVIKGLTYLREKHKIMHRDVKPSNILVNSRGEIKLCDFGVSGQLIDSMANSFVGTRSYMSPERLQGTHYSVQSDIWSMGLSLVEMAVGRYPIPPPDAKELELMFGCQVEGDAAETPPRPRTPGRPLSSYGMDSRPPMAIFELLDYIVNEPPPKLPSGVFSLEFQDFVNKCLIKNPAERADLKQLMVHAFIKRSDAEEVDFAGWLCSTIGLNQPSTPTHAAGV
Sequence of RAC-alpha serine/threonine-protein kinase (P31749 whole entry): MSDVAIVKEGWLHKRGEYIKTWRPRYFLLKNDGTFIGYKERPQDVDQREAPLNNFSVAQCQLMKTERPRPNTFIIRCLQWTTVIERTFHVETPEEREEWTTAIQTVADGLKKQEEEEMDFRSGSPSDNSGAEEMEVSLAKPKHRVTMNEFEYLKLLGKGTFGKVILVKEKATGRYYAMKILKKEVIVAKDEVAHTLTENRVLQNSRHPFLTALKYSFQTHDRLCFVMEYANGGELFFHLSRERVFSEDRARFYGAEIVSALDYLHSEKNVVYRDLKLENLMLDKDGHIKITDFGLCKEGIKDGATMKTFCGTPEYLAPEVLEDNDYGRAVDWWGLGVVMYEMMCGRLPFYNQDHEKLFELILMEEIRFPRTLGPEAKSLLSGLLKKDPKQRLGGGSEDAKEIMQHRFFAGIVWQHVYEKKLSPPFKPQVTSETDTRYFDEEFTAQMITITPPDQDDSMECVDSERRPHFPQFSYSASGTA

For the compound `COc1ccc(-c2[nH]c(C(=O)c3c(F)cccc3F)c(N)c2C(N)=O)cc1`, the C50 in experiment [1] was greater than 100 nM.
With `NC(=O)c1c(-c2ccc(Oc3ccccc3)cc2)[nH]c(C(=O)c2ccc(Cl)cc2Cl)c1N`, the C50 in experiment [1] worked out at 2.3 nM.
On the same count and under the same terms, next, `COc1ccccc1C(=O)c1[nH]c(-c2ccc(Oc3ccccc3)cc2)c(C(N)=O)c1N`: 9.4 nM.
On to `NC(=O)c1c(-c2ccc(Oc3ccccc3)cc2)[nH]c(C(=O)c2cccc(Cl)c2Cl)c1N`, for which the C50 in [1] came to 1.2 nM. In addition, in experiment [2], the IC50 is 0.045 µM.
Taken in the same sequence, the figures for `NC(=O)c1c(-c2ccc(OCc3c(Cl)cccc3Cl)cc2)[nH]c(C(=O)c2c(F)cccc2F)c1N` were greater than 100 nM and greater than 1 µM.
As for `NC(=O)c1c(-c2ccc(Oc3ccccc3)cc2)[nH]c(C(=O)c2ccc(Cl)cc2)c1N`, in experiment [1], the C50 was 7 nM.
The same measure, in the same setting: next, `NC(=O)c1c(-c2ccc(NC(=O)c3ccccc3)cc2)[nH]c(C(=O)c2c(F)cccc2F)c1N`: greater than 100 nM; `NC(=O)c1c(-c2ccc(Oc3ccccc3)cc2)[nH]c(C(=O)c2ccc(Oc3ccccc3)cc2)c1N`: 49 nM; `NC(=O)c1c(-c2ccc(Oc3ccccc3)cc2)[nH]c(C(=O)c2cc(Cl)ccc2Cl)c1N`: 19 nM.
The same measure, in the same setting: then `NC(=O)c1c(-c2ccc(Oc3ncccn3)cc2)[nH]c(C(=O)c2c(F)cccc2F)c1N`, with greater than 100 nM.
On the same count and under the same terms, next, `NC(=O)c1c(-c2ccc(Oc3ccccc3)cc2)[nH]c(C(=O)c2ccc(F)cc2)c1N`: 10 nM.
On to `NC(=O)c1c(-c2ccc(NCC3CCCCC3)cc2)[nH]c(C(=O)c2c(F)cccc2F)c1N`, for which the C50 in [1] amounted to 74 nM.
As to `NC(=O)c1c(-c2ccc(Oc3ccccc3)cc2)[nH]c(C(=O)c2c(F)cccc2F)c1N`, the pIC50 was less than 5.00 in [3]; 8.35 in experiment [4]; less than 5.00 in experiment [6]; less than 5.00 in experiment [7]; less than 5.00 in experiment [8]; 7.64 in [10]. For the same compound, the pIC50 in experiment [11], in [12], in experiment [13] and in experiment [14] was less than 5.00 throughout. Besides, the Ratio IC50 in experiment [5] was greater than 17; in experiment [9], greater than 3. For the same compound, in [1], the C50 was determined as 1.3 nM. In addition, the half-maximal inhibitory concentration (IC50) in [2] was found to be 0.031 µM.
Take `NC(=O)c1c(-c2ccc(N)cc2)[nH]c(C(=O)c2c(F)cccc2F)c1N`: in experiment [1], the C50 is greater than 100 nM. Also, the IC50 in [2] is greater than 1 µM.
Taken in the same sequence, the figures for `CN(Cc1c(Cl)cccc1Cl)c1ccc(-c2[nH]c(C(=O)c3c(F)cccc3F)c(N)c2C(N)=O)cc1` were 92 nM and greater than 1 µM.
For `NC(=O)c1c(-c2ccc(NCc3cc(Cl)ccc3Cl)cc2)[nH]c(C(=O)c2c(F)cccc2F)c1N`, the C50 in experiment [1] was 93 nM.
As to `NC(=O)c1c(-c2ccc(Oc3ccccc3)cc2)[nH]c(C(=O)c2ccccc2Cl)c1N`, the C50 in experiment [1] is 1.8 nM. The IC50 in experiment [2] came out at 0.069 µM.
As for `Cc1cc(C)cc(C(=O)c2[nH]c(-c3ccc(Oc4ccccc4)cc3)c(C(N)=O)c2N)c1`, the C50 in experiment [1] came to 13 nM.
Same read-out and setting: then `NC(=O)c1c(-c2ccc(NCc3ccccc3)cc2)[nH]c(C(=O)c2c(F)cccc2F)c1N`, with 6.4 nM.
For the compound `Cc1ccccc1C(=O)c1[nH]c(-c2ccc(Oc3ccccc3)cc2)c(C(N)=O)c1N`, in [1], the C50 worked out at 2.7 nM. Also, the IC50 in experiment [2] is 0.18 µM.
Taken in the same sequence, the figures for `NC(=O)c1c(-c2ccc(Oc3ccccc3)cc2)[nH]c(C(=O)c2ccccc2Br)c1N` were 2.5 nM and 0.15 µM.
Taken in the same sequence, the figures for `NC(=O)c1c(-c2ccc(Oc3ccccc3)cc2)[nH]c(C(=O)c2ccccc2C(F)(F)F)c1N` were 3.5 nM and 0.068 µM.
For `Cc1cccc(C(=O)c2[nH]c(-c3ccc(Oc4ccccc4)cc3)c(C(N)=O)c2N)c1`, in [1], the C50 was 4 nM. In [2], the IC50 is 0.42 µM.
Taken in the same sequence, the figures for `NC(=O)c1c(-c2ccc(NCc3c(Cl)cccc3Cl)cc2)[nH]c(C(=O)c2c(F)cccc2F)c1N` were 0.92 nM and 0.031 µM.
Taken in the same sequence, the figures for `NC(=O)c1c(-c2ccc(OCc3ccccc3)cc2)[nH]c(C(=O)c2c(F)cccc2F)c1N` were 6.1 nM and greater than 1 µM.
Regarding `NC(=O)c1c(-c2ccc(Oc3ccccc3)cc2)[nH]c(C(=O)c2cccc(Cl)c2)c1N`, in experiment [1], the C50 was found to be 6.3 nM.
For the compound `Cc1ccc(C(=O)c2[nH]c(-c3ccc(Oc4ccccc4)cc3)c(C(N)=O)c2N)c(C)c1`, the C50 in experiment [1] was determined as 1.8 nM.
Same read-out and setting: next, `NC(=O)c1c(-c2ccc(Oc3ccccc3)cc2)[nH]c(C(=O)c2cccc(Br)c2)c1N`: 6.2 nM.
As for `Cc1cccc(Cl)c1CNc1ccc(-c2[nH]c(C(=O)c3c(F)cccc3F)c(N)c2C(N)=O)cc1`, the C50 in experiment [1] stood at 3.6 nM. Further, the 50% inhibitory concentration (IC50) in [2] turned out to be 0.056 µM.
`Cc1ccc(C)c(C(=O)c2[nH]c(-c3ccc(Oc4ccccc4)cc3)c(C(N)=O)c2N)c1`: the C50 in experiment [1] was determined as 10 nM.
The same measure, in the same setting: then `NC(=O)c1c(-c2ccc(Oc3ccccc3)cc2)[nH]c(C(=O)c2ccccc2)c1N`, with 11 nM.
Take `NC(=O)c1c(-c2ccc(Oc3ccccc3)cc2)[nH]c(C(=O)c2ccc(Br)cc2)c1N`: the C50 in [1] stood at 5.9 nM.
On the same count and under the same terms, next, `NC(=O)c1c(-c2ccc(Oc3ccccc3)cc2)[nH]c(C(=O)c2cc(Cl)cc(Cl)c2)c1N`: 38 nM.
The same measure, in the same setting: next, `NC(=O)c1c(-c2ccc(Oc3ccccc3)cc2)[nH]c(C(=O)c2ccccc2F)c1N`: 1.5 nM.
`Cc1cccc(C(=O)c2[nH]c(-c3ccc(Oc4ccccc4)cc3)c(C(N)=O)c2N)c1C`: the C50 in experiment [1] amounted to 2.6 nM. Moreover, the IC50 in experiment [2] came to 0.11 µM.
Taken in the same sequence, the figures for `Cc1ccc(C(=O)c2[nH]c(-c3ccc(Oc4ccccc4)cc3)c(C(N)=O)c2N)cc1` were 2.8 nM and 0.18 µM.
Taken in the same sequence, the figures for `NC(=O)c1c(-c2ccc(Oc3ccccc3)cc2)[nH]c(C(=O)c2c(F)cc(F)cc2F)c1N` were 1.8 nM and 0.062 µM.
Turning to `NC(=O)c1c(-c2ccc(Oc3ccccc3)cc2)[nH]c(C(=O)c2cccc(F)c2)c1N`, the C50 in experiment [1] was 5 nM.
